Measured values published in PMC10841542 (Immunology, 2023).
“Also recorded” adds a separate entry of the source. Each block holds one compound with its values, some of them ahead of it.

Assays:
[1] = target: T1, ERAP1 V737R (Homo sapiens, UniProt Q9NZ08, V737R); assay: Simple activation assay; assay type: biochemical; details: 100 μM L-AMC, pH 8.0, 25 °C, 5 min
Summary of the method: (§1)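 ERAP1 enzyme: allotype-1, WT or point mutant, with a C-terminal His6 tag. It was expressed in Sf9 cells by baculovirus and purified by Ni-NTA and gel filtration. Assay: 1.5 µg ml-1 enzyme in 50 mM Tris/HCl pH 8.0, 0.1 M NaCl at 25 °C, with or without 100 µM 7-mer peptide activator. Hydrolysis of 100 µM L-AMC was followed for 5 min by AMC fluorescence (ex 380/em 460 nm), calibrated with AMC standards.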

[2] = target: T2, ERAP1 I681R (Homo sapiens, UniProt Q9NZ08, I681R); assay: Simple activation assay; assay type: biochemical; details: 100 μM L-AMC, pH 8.0, 25 °C, 5 min
T2 sequence (Q9NZ08 whole entry I681R): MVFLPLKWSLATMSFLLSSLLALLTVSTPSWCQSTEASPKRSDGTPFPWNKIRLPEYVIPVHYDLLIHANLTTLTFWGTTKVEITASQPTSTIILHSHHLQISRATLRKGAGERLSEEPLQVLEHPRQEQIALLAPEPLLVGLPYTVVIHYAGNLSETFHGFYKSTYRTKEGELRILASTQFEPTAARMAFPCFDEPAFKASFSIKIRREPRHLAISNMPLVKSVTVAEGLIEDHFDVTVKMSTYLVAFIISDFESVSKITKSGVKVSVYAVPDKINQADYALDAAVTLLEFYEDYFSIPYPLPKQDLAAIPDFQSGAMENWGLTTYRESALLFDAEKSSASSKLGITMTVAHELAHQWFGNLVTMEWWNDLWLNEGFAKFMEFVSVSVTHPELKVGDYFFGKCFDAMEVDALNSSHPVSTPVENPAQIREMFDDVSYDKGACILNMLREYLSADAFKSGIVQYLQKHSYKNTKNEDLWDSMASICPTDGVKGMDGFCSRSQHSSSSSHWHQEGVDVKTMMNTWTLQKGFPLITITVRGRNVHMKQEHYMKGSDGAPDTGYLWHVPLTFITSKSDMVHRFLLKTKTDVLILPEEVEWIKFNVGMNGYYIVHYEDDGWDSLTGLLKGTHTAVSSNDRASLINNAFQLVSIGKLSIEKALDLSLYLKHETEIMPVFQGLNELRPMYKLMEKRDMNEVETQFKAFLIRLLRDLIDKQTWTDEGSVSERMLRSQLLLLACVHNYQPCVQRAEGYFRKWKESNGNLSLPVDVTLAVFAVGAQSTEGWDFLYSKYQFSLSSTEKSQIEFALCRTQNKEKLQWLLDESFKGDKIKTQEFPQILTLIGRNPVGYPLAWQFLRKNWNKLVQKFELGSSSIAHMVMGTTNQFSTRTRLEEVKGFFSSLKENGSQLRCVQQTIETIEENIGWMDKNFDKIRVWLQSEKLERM
Summary of the method: as §1

[3] = target: T2, ERAP1 I681R; assay: Steady-state kinetics of L-AMC hydrolysis ± 7-mer peptide activator, I681R; assay type: biochemical; details: pH 8.0, 27 °C
Summary of the method: (§2)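 Steady-state kinetics used purified His6-tagged ERAP1 (allotype-1, WT or mutant) from baculovirus-infected Sf9 cells at 1.5 µg ml-1. Buffer was 50 mM Tris/HCl pH 8.0, 0.1 M NaCl at 27 °C, with L-AMC at 0–2,000 µM, with or without 100 µM 7-mer peptide. AMC release (ex 380/em 460 nm) was followed for 5 min. Initial rates from three time points (nmoles.min-1.µg-1) were curve-fitted for Vmax, K1/2 and Hill coefficient. Comparisons used Brown-Forsyth one-way ANOVA with Tukey's test.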

[4] = tested on: ERAP1 WT; assay: Steady-state kinetics of L-AMC hydrolysis ± 7-mer peptide activator, ERAP1 WT; assay type: biochemical, human; details: pH 8.0, 27 °C
Summary of the method: as §2

[5] = tested on: ERAP1 L734R; assay: Simple activation assay; assay type: biochemical, human; details: 100 μM L-AMC, pH 8.0, 25 °C, 5 min
Summary of the method: as §1

[6] = tested on: ERAP1 F803R; assay: Simple activation assay; assay type: biochemical, human; details: 100 μM L-AMC, pH 8.0, 25 °C, 5 min; for activation of L-AMC hydrolysis over basal level: 100 μM peptide
Summary of the method: as §1

[7] = tested on: ERAP1 WT; assay: Simple activation assay; assay type: biochemical, human; details: 100 μM L-AMC, pH 8.0, 25 °C, 5 min; for activation of L-AMC hydrolysis over basal level: 100 μM peptide
Summary of the method: as §1

[8] = target: T3, ERAP1 L733R (Homo sapiens, UniProt Q9NZ08, L733R); assay: Simple activation assay; assay type: biochemical; details: 100 μM L-AMC, pH 8.0, 25 °C, 5 min
T3 sequence (Q9NZ08 whole entry L733R): as the sequence (Q9NZ08 whole entry I681R) above, with R681I, L733R counted along it
Summary of the method: as §1

[9] = target: T3, ERAP1 L733R; assay: Steady-state kinetics of L-AMC hydrolysis ± 7-mer peptide activator, L733R; assay type: biochemical; details: pH 8.0, 27 °C
Summary of the method: as §2

[10] = target: T1, ERAP1 V737R; assay: Steady-state kinetics of L-AMC hydrolysis ± 7-mer peptide activator, V737R; assay type: biochemical; details: pH 8.0, 27 °C; for allosteric activation in steady state kinetics: 100 μM peptide, 0–2,000 μM L-AMC
Summary of the method: as §2

[11] = tested on: ERAP1 L734R; assay: Steady-state kinetics of L-AMC hydrolysis ± 7-mer peptide activator, L734R; assay type: biochemical, human; details: pH 8.0, 27 °C
Summary of the method: as §2

[12] = target: T4, ERAP1 F803R (Homo sapiens, UniProt Q9NZ08, F803R); assay: Steady-state kinetics of L-AMC hydrolysis ± 7-mer peptide activator, F803R; assay type: biochemical; details: pH 8.0, 27 °C
T4 sequence (Q9NZ08 whole entry F803R): as the sequence (Q9NZ08 whole entry I681R) above, with R681I, F803R counted along it
Summary of the method: as §2

[13] = tested on: ERAP1 WT and variants; assay type: biochemical, human; details: 100 μM peptide; most enzyme variants; 0–2,000 μM L-AMC; pH 8.0; 27 °C
Summary of the method: as §2

[14] = target: T1, ERAP1 V737R; assay: Allosteric activation of L-AMC hydrolysis, varying peptide effector, V737R; assay type: biochemical; details: 0–2,000 μM peptide, 100 μM L-AMC, 27 °C, three independent repeats
Summary of the method: (§3)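 Recombinant human ERAP1 (allotype-1, WT or Arg point mutant) carrying a C-terminal His6 tag, expressed in baculovirus-infected Sf9 cells and purified by Ni-NTA then gel filtration (full-length peak). 1.5 µg/ml enzyme with 100 µM L-AMC and 7-mer peptide activator varied 0–2,000 µM, in 50 mM Tris/HCl pH 8.0, 0.1 M NaCl, 27 °C, 5 min. AMC fluorescence read at ex 380/em 460 nm against AMC standards. Vmax and AC50 fitted to Michaelis-Menten.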

[15] = target: ERAP1 L734R (Homo sapiens, UniProt Q9NZ08, L734R); assay: Allosteric activation of L-AMC hydrolysis, varying peptide effector, L734R; assay type: biochemical; details: 0–2,000 μM peptide, 100 μM L-AMC, 27 °C, three independent repeats
Chain of ERAP1 L734R (Homo sapiens, UniProt Q9NZ08, L734R) (Q9NZ08 whole entry L734R): as the sequence (Q9NZ08 whole entry I681R) above, with R681I, L734R counted along it
Summary of the method: as §3

[16] = tested on: ERAP1 WT; assay: Allosteric activation of L-AMC hydrolysis, varying peptide effector, ERAP1 WT; assay type: biochemical, human; details: 0–2,000 μM peptide, 100 μM L-AMC, 27 °C, three independent repeats
Summary of the method: as §3

[17] = target: T3, ERAP1 L733R; assay: Allosteric activation of L-AMC hydrolysis, varying peptide effector, L733R; assay type: biochemical; details: 0–2,000 μM peptide, 100 μM L-AMC, 27 °C, three independent repeats
Summary of the method: as §3

[18] = target: T2, ERAP1 I681R; assay: Allosteric activation of L-AMC hydrolysis, varying peptide effector, I681R; assay type: biochemical; details: 0–2,000 μM peptide, 100 μM L-AMC, 27 °C, three independent repeats
Summary of the method: as §3

[19] = target: T4, ERAP1 F803R; assay: Allosteric activation of L-AMC hydrolysis, varying peptide effector, F803R; assay type: biochemical; details: 0–2,000 μM peptide, 100 μM L-AMC, 27 °C, three independent repeats
Summary of the method: as §3

[20] = tested on: ERAP1 WT; assay: N-terminal peptide trimming, LC-MS/MS, ERAP1 WT; assay type: biochemical, human; details: from 11-mer KL1, pH 7.8, 30 °C, two independent experiments
[21] = target: ERAP1 F803R (Homo sapiens, UniProt Q9NZ08, F803R/R127P); assay: N-terminal peptide trimming, LC-MS/MS, F803R; assay type: biochemical; details: from 11-mer KL1, pH 7.8, 30 °C, two independent experiments
Chain of ERAP1 F803R (Homo sapiens, UniProt Q9NZ08, F803R/R127P) (Q9NZ08 whole entry R127P/F803R): as the sequence (Q9NZ08 whole entry I681R) above, with R127P, R681I, F803R counted along it

[22] = tested on: ERAP1; details: cited from earlier work
[23] = no peptide activator, three independent repeats
[24] = 100 μM peptide, relative to wildtype
[25] = 1.5 μg/ml enzyme, 50 mM Tris/HCl pH 8.0, 0.1 M NaCl, 5 min
[26] = read-out: AC50 (half maximal activation concentration), pH 8.0
[27] = 100 μM peptide, 0–2,000 μM L-AMC

T1 sequence (Q9NZ08 whole entry V737R): as the sequence (Q9NZ08 whole entry I681R) above, with R681I, V737R counted along it

basal L-AMC hydrolysis ([1]; no peptide): low but detectable basal level | Hill coef. (h) [3, 23]: 1.8 | K1/2 (half-Vmax concentration of L-AMC) [3, 23]: 0.23 ± 0.04 mM | basal L-AMC hydrolysis ([8]; no peptide): low but detectable basal level | Hill coef. (h) [9, 23]: 1.5 | K1/2 (half-Vmax concentration of L-AMC) [9, 23]: 0.19 ± 0.03 mM | Hill coef. (h) [10, 23]: 1.9 | K1/2 (half-Vmax concentration of L-AMC) [10, 23]: 0.52 ± 0.09 mM | K1/2 (half-Vmax concentration of L-AMC) [12, 23]: 0.39 ± 0.06 mM
Compound: Cc1cc(=O)oc2cc(NC(=O)[C@@H](N)CC(C)C)ccc12 [L-AMC, leucine-7-amido-4-methyl-coumarin, reference compound]
basal L-AMC hydrolysis ([2]; no peptide): low but detectable basal level; also recorded: higher than the other mutant enzymes and the WT enzyme | Hill coef. (h) [4, 23]: 2.6 | K1/2 (half-Vmax concentration of L-AMC) [4, 23]: 0.38 ± 0.05 mM | basal L-AMC hydrolysis ([5]; no peptide): low but detectable basal level; also recorded: higher than the other mutant enzymes and the WT enzyme | basal L-AMC hydrolysis ([6]; no peptide): low but detectable basal level | basal L-AMC hydrolysis ([7]; no peptide): low but detectable basal level | Hill coef. (h) [11, 23]: 1.3 | K1/2 (half-Vmax concentration of L-AMC) [11, 23]: 0.33 ± 0.09 mM

change of sigmoidal curves, h values, or Vmax [13]: did not change much the sigmoidal curves | activation of L-AMC hydrolysis above basal activity ([1]; 100 μM peptide): ~ 30% | activation of L-AMC hydrolysis over basal level ([1]; 100 μM peptide): slight but significant activation
Compound: IINFEKE
activation of L-AMC hydrolysis over basal level ([2]; 100 μM peptide): not activated significantly above their basal levels | activation of L-AMC hydrolysis over basal level ([5]; 100 μM peptide): not activated significantly above their basal levels | activation of L-AMC hydrolysis over basal level [6]: not activated significantly above their basal levels; also recorded: did not show significant difference from their respective basal activity | activation of L-AMC hydrolysis over basal level [7]: not activated significantly above their basal levels; also recorded: did not show significant difference from their respective basal activity | activation of L-AMC hydrolysis over basal level ([8]; 100 μM peptide): not activated significantly above their basal levels; also recorded: did not show significant difference from their respective basal activity | allosteric activation in steady state kinetics [10]: significantly activated; also recorded: not a very effective activator

allosteric activation compared to wildtype enzyme [2, 24]: about 75% | Vmax of L-AMC hydrolysis, peptide activator varied [14, 25]: 62 ± 7 nmol/min/µg | AC50 [14, 26]: 590 ± 170 µM | allosteric activation in steady state kinetics [3, 27]: significant or dramatic increase of Vmax | Vmax of L-AMC hydrolysis, peptide activator varied [15, 25]: 112 ± 8 nmol/min/µg | AC50 [15, 26]: 580 ± 120 µM | allosteric activation compared to wildtype enzyme [5, 24]: ~55% | allosteric activation compared to wildtype enzyme [8, 24]: ~50% | allosteric activation in steady state kinetics [9, 27]: significant or dramatic increase of Vmax | Vmax of L-AMC hydrolysis, peptide activator varied [17, 25]: 211 ± 10 nmol/min/µg | AC50 [17, 26]: 440 ± 60 µM | Vmax of L-AMC hydrolysis, peptide activator varied [18, 25]: 175 ± 54 nmol/min/µg | AC50 [18, 26]: 1460 ± 840 µM | allosteric activation in steady state kinetics [10]: significant or dramatic increase of Vmax | Vmax of L-AMC hydrolysis, peptide activator varied [19, 25]: 217 ± 9 nmol/min/µg | AC50 [19, 26]: 170 ± 30 µM
Compound: IINFEKL
activation of L-AMC hydrolysis over basal level ([1]; 100 μM peptide): lowest activity in the presence of IINFEKL peptide and with the smallest activation from its basal activity | allosteric activation in steady state kinetics [4, 27]: significant or dramatic increase of Vmax; also recorded: effective allosteric activator | activation of L-AMC hydrolysis over basal level [6]: significant increase | activation of L-AMC hydrolysis over basal level [7]: significant increase | Vmax of L-AMC hydrolysis, peptide activator varied [16, 25]: 241 ± 6 nmol/min/µg | AC50 [16, 26]: 80 ± 10 µM | allosteric activation in steady state kinetics [11, 27]: significant or dramatic increase of Vmax | allosteric activation in steady state kinetics [12, 27]: significant or dramatic increase of Vmax; also recorded: effective allosteric activator

Compound: LESIINFEKL [KL2]
time after which the amount of 10-mer product began to decrease [20]: > 10 min | time after which the amount of 10-mer product began to decrease [21]: > 10 min

Compound: QLESIINFEKL [KL1]
processing by ERAP1 [22]: efficiently processed by ERAP1
